# Key:
# [1] = biological target: Dual specificity tyrosine-phosphorylation-regulated kinase 1A (Rattus norvegicus, UniProt Q63470); assay: Inhibition of rat recombinant DYRK1A expressed in Escherichia coli using myelin basic protein as substrate after 30 mins by scintillation counting analysis in presence of [gamma-33P]ATP
# [2] = biological target: Glycogen synthase kinase-3 (Sus scrofa, UniProt B2LUN4+I6LNT8); assay: Inhibition of pig brain GSK-3alpka/beta using YRRAAVPPSPSLSRHSSPHQSpEDEEE as substrate after 30 mins by scintillation counting analysis in presence of [gamma-33P]ATP
# [3] = biological target: T1, Casein kinase I isoform alpha (Sus scrofa, UniProt O19175); assay: Inhibition of pig brain CK1 using RRKHAAIGpSAYSITA as substrate after 30 mins by scintillation counting analysis in presence of [gamma-33P]ATP
# T1 sequence (O19175 whole entry): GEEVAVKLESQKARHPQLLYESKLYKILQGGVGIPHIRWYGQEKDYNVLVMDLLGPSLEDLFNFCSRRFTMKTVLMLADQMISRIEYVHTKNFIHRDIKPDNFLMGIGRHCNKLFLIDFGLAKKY
# [4] = biological target: Cyclin-dependent kinase 5/CDK5 activator 1 (Homo sapiens, UniProt Q00535); assay: Inhibition of human recombinant CDK5/p25 after 30 mins by scintillation counting analysis in presence of [gamma-33P]ATP; type: protein-complex assay
# HCT-116 = assay: Cytotoxicity against human HCT116 cells after 48 hrs by MTT assay; type: functional, cell-based; details: HCT-116, 48 h
# Method in brief: (§1)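 Run in triplicate, with the mean reported; the IC50 for each cell line comes from non-linear regression with a 95% confidence interval.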
# OVCAR-8 = assay: Cytotoxicity against human OVCAR8 cells after 48 hrs by MTT assay; type: functional, cell-based; details: OVCAR-8, 48 h; method in brief: as §1
# SF-295 = assay: Cytotoxicity against human SF295 cells after 48 hrs by MTT assay; type: functional, cell-based; details: SF-295, 48 h; method in brief: as §1
# HL-60 = assay: Cytotoxicity against human HL60 cells after 48 hrs by MTT assay; type: functional, cell-based; details: HL-60, 48 h; method in brief: as §1
# Chain of Cyclin-dependent kinase 5/CDK5 activator 1 (Q00535 whole entry): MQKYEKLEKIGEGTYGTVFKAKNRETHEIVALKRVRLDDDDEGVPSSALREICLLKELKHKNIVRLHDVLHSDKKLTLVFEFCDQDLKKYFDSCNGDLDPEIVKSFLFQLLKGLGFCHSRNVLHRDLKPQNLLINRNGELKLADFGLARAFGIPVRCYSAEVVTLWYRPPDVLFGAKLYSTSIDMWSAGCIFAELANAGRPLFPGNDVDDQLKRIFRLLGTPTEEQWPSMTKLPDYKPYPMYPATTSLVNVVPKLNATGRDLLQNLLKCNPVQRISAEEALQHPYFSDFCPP
# Chain of Cyclin-dependent kinase 5/CDK5 activator 1 (Q15078 whole entry, further chain): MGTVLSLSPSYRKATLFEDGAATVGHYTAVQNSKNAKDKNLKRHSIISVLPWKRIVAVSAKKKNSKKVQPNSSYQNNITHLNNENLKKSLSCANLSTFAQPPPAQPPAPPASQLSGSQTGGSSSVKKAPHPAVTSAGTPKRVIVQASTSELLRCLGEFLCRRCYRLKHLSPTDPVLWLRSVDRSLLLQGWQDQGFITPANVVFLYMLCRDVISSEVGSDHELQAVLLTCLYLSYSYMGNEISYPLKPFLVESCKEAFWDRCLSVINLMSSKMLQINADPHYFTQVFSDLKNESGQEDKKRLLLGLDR
SMILES,IC50 [1],IC50 [2],IC50 [3],IC50 [4],IC50 (HCT-116),IC50 (OVCAR-8),IC50 (SF-295),IC50 (HL-60)
O=C(Nc1cc(-c2ccccc2)c(Cl)nn1)c1ccccc1,> 10 µM,> 10 µM,> 10 µM,> 10 µM,–,–,–,–
CCCNc1cc(-c2ccccc2)c(=O)[nH]n1,> 10 µM,> 10 µM,> 10 µM,> 10 µM,–,–,–,–
O=C(Cc1ccccc1)N(C(=O)Cc1ccccc1)c1nnc(Cl)c2ccccc12,> 10 µM,> 10 µM,> 10 µM,> 10 µM,–,–,–,–
Nc1n[nH]c(=O)cc1-c1ccccc1,> 10 µM,> 10 µM,> 10 µM,> 10 µM,–,–,–,–
O=c1cc(-c2ccccc2)c(NCCN2CCCCC2)n[nH]1,> 10 µM,> 10 µM,> 10 µM,> 10 µM,–,–,–,–
CC(C)C(=O)Nc1n[nH]c(=O)c2ccccc12,> 10 µM,> 10 µM,> 10 µM,> 10 µM,–,–,–,–
Nc1n[nH]c(=O)c2ccccc12,4.1 µM,> 10 µM,> 10 µM,> 10 µM,12.7 µM,11.8 µM,6.06 µM,8.87 µM
O=C(Nc1cc(-c2ccccc2)c(=O)[nH]n1)c1ccccc1,> 10 µM,> 10 µM,> 10 µM,> 10 µM,–,–,–,–
O=C(Nc1n[nH]c(=O)c2ccccc12)c1ccccc1,> 10 µM,> 10 µM,> 10 µM,> 10 µM,–,–,–,–
O=C(Cc1ccccc1)Nc1nnc(Cl)c2ccccc12,> 10 µM,> 10 µM,> 10 µM,> 10 µM,–,–,–,–
CC(C)C(=O)N(C(=O)C(C)C)c1n[nH]c(=O)c2ccccc12,> 10 µM,> 10 µM,> 10 µM,> 10 µM,–,–,–,–
CCCNc1n[nH]c(=O)c2ccccc12,> 10 µM,> 10 µM,> 10 µM,> 10 µM,–,–,–,–
CCCNc1n[nH]c(=O)cc1-c1ccccc1,> 10 µM,> 10 µM,> 10 µM,> 10 µM,–,–,–,–
CC(=O)Nc1cc(-c2ccccc2)c(=O)[nH]n1,10 µM,2.2 µM,> 10 µM,> 10 µM,15.4 µM,14 µM,7.66 µM,11.6 µM
CCCCCC(=O)N(C(=O)CCCCC)c1nnc(Cl)c2ccccc12,> 10 µM,> 10 µM,> 10 µM,> 10 µM,–,–,–,–
O=c1[nH]nc(NCc2ccccc2)cc1-c1ccccc1,> 10 µM,> 10 µM,> 10 µM,> 10 µM,–,–,–,–
CC(=O)Nc1n[nH]c(=O)c2ccccc12,> 10 µM,> 10 µM,> 10 µM,> 10 µM,–,–,–,–
O=c1[nH]nc(NCCN2CCCCC2)c2ccccc12,> 10 µM,> 10 µM,> 10 µM,> 10 µM,–,–,–,–
O=c1[nH]nc(NCCN2CCCCC2)cc1-c1ccccc1,> 10 µM,> 10 µM,> 10 µM,> 10 µM,–,–,–,–
O=c1cc(-c2ccccc2)c(NCc2ccccc2)n[nH]1,> 10 µM,> 10 µM,> 10 µM,> 10 µM,–,–,–,–
Nc1cc(-c2ccccc2)c(=O)[nH]n1,6 µM,8.1 µM,> 10 µM,> 10 µM,4.4 µM,4.86 µM,5.71 µM,3.64 µM
CC(=O)N(C(C)=O)c1n[nH]c(=O)c2ccccc12,> 10 µM,> 10 µM,> 10 µM,> 10 µM,–,–,–,–
CN1CCC(Nc2cc(-c3ccccc3)c(=O)[nH]n2)CC1,> 10 µM,> 10 µM,> 10 µM,> 10 µM,–,–,–,–
CC(=O)Nc1n[nH]c(=O)cc1-c1ccccc1,> 10 µM,> 10 µM,> 10 µM,> 10 µM,–,–,–,–
O=C(Cc1ccccc1)Nc1n[nH]c(=O)c2ccccc12,> 10 µM,> 10 µM,> 10 µM,> 10 µM,–,–,–,–

# Source: ChEMBL document CHEMBL2346615, “Design, synthesis, and molecular modelling of pyridazinone and phthalazinone derivatives as protein kinases inhibitors” (Bioorg Med Chem Lett, 2013)
